Experimental data as given in ChEMBL document CHEMBL3352307, “Bioactive anthraquinone derivatives from the mangrove-derived fungus Stemphylium sp. 33231” (J Nat Prod, 2014).
Values after ≈ are worked out from the molar mass of the structure shown.

Columns and labels:
Bacillus subtilis = assay: Antimicrobial activity against Bacillus subtilis ATCC 6633 by broth dilution assay; type: functional
Procedure, shortened: (§1)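 Conventional broth dilution run on the seven terrestrial pathogenic bacterial strains, with ciprofloxacin as positive control.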

Kocuria rhizophila = assay: Antimicrobial activity against Kocuria rhizophila ATCC 9341 by broth dilution assay; type: functional; procedure, shortened: as §1
[1] = Cytotoxic activity against mouse B16F10 cells by MTT assay; type: functional, cell-based; conditions: B16-F10
Procedure, shortened: (§2)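 MTT viability read-out on mouse melanoma B16F10 and human lung adenocarcinoma A549 lines, with epirubicin as positive control. Activity is given as IC50.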

Escherichia coli = assay: Antimicrobial activity against Escherichia coli ATCC 25922 by broth dilution assay; type: functional; procedure, shortened: as §1
Staphylococcus = assay: Antimicrobial activity against Staphylococcus albus ATCC 8799 by broth dilution assay; type: functional; procedure, shortened: as §1
Bacillus cereus = assay: Antimicrobial activity against Bacillus cereus ATCC 14579 by broth dilution assay; type: functional; procedure, shortened: as §1
Micrococcus = assay: Antimicrobial activity against Micrococcus tetragenus ATCC 13623 by broth dilution assay; type: functional; procedure, shortened: as §1
Staphylococcus aureus = assay: Antimicrobial activity against Staphylococcus aureus ATCC 6538 by broth dilution assay; type: functional; procedure, shortened: as §1
A549 = assay: Cytotoxic activity against human A549 cells by MTT assay; type: functional, cell-based; procedure, shortened: as §2
[2] = Bacillus subtilis, ATCC 6633, read-out: MIC
[3] = Kocuria rhizophila, ATCC 9341, read-out: MIC
[4] = Escherichia coli, ATCC 25922, read-out: MIC
[5] = Staphylococcus, ATCC 8799, read-out: MIC
[6] = Bacillus cereus, ATCC 14579, read-out: MIC
[7] = Micrococcus, ATCC 13623, read-out: MIC
[8] = Staphylococcus aureus, ATCC 6538, read-out: MIC

SMILES	MIC (Bacillus subtilis; [2]) [µM]	MIC (Kocuria rhizophila; [3]) [µM]	IC50 [1] [µM]	MIC (Escherichia coli; [4]) [µM]	MIC (Staphylococcus; [5]) [µM]	MIC (Bacillus cereus; [6]) [µM]	MIC (Micrococcus; [7]) [µM]	MIC (Staphylococcus aureus; [8]) [µM]	IC50 (A549) [µM]	MIC (Escherichia coli) [µM]	MIC (Bacillus cereus) [µM]	MIC (Staphylococcus aureus) [µM]	MIC (Bacillus subtilis) [µM]	MIC (Kocuria rhizophila) [µM]	MIC (Staphylococcus) [µM]	MIC (Micrococcus) [µM]
COc1cc(O)c2c(c1)[C@H](O)[C@@H]1C(=C[C@@H](O)[C@@](C)(O)[C@@H]1O)C2=O	> 10	> 10	> 10	> 10	> 10	> 10	> 10	> 10	> 10							
COc1cc(O)c2c(c1)C(=O)[C@@]13O[C@]1(C2=O)[C@H](O)[C@@H](O)[C@@](C)(O)[C@@H]3O	> 10	> 10	> 10	9.8 (≈ 3.45 µg/mL)	> 10	> 10	> 10	> 10	> 10							
COc1cc(O)c2c(c1)C(=O)C1=C(C[C@@H](OC(C)=O)[C@@](C)(O)C1)C2=O	3.9 (≈ 1.35 µg/mL)	> 10	> 10	3.9 (≈ 1.35 µg/mL)	3.9 (≈ 1.35 µg/mL)	> 10	7.8 (≈ 2.7 µg/mL)	3.9 (≈ 1.35 µg/mL)	> 10							
COc1cc2c(c(O)c1-c1c(OC)cc(O)c3c1C(=O)C1=C(C[C@@H](O)[C@@](C)(O)C1)C3=O)C(=O)C1=C(C[C@](C)(O)[C@H](O)C1)C2=O	> 10	> 10	> 10	> 10	> 10	8.3 (≈ 5.03 µg/mL)	> 10	> 10	> 10							
COc1cc(O)c2c(c1)C(=O)c1cc(C)c(O)c(-c3c(O)c(C)cc4c3C(=O)c3c(O)cc(OC)cc3C4=O)c1C2=O	> 10	> 10	> 10	> 10	> 10	8.1 (≈ 4.59 µg/mL)	> 10	> 10	> 10							
COc1cc(O)c2c(c1)[C@H](O)[C@@H]1[C@H](C[C@@H](OC(C)=O)[C@@](C)(O)[C@@H]1O)C2=O	> 10	> 10	> 10	> 10	> 10	> 10	> 10	> 10	> 10							
COc1cc(O)c2c(c1)C(=O)c1cc(C)c(OS(=O)(=O)O)cc1C2=O	> 10	> 10	> 10	> 10	> 10	> 10	> 10	> 10	> 10							
COc1cc2c(c(O)c1-c1c(OC)cc(O)c3c1C(=O)C1=C(C[C@@H](O)[C@@](C)(O)[C@@H]1O)C3=O)C(=O)C1=C(C[C@](C)(O)[C@H](O)C1)C2=O	> 10	> 10		> 10	> 10	> 10	> 10	> 10								
COc1cc(O)c2c(c1)C(=O)c1cc(C)c(O)c(-c3c(OC)cc(O)c4c3C(=O)C3=C(C[C@@H](O)[C@@](C)(O)[C@@H]3O)C4=O)c1C2=O	> 10	> 10	> 10	> 10	> 10	> 10	> 10	> 10	> 10							
COc1cc(O)c2c(c1-c1c(OC)cc(O)c3c1C(=O)C1=C(C[C@@H](O)[C@@](C)(O)[C@@H]1O)C3=O)C(=O)C1=C(C[C@@H](O)[C@@](C)(O)[C@@H]1O)C2=O	> 10	> 10		> 10	> 10	> 10	> 10	> 10								
COc1cc(O)c2c(c1-c1c(OC)cc(O)c3c1C(=O)C1=C(C3=O)[C@@H](O)[C@H](O)[C@](C)(O)[C@H]1O)C(=O)C1=C(C2=O)[C@H](O)[C@@H](O)[C@@](C)(O)[C@@H]1O (atropisomer, axis not shown)	> 10	> 10	> 10					5 (≈ 3.35 µg/mL)	> 10	7.5 (≈ 5.03 µg/mL)	10 (≈ 6.71 µg/mL)					
COc1cc(O)c2c(c1-c1c(OC)cc(O)c3c1C(=O)c1cc(C)c(O)cc1C3=O)C(=O)C1=C(C2=O)[C@H](O)[C@@H](O)[C@@](C)(O)[C@@H]1O (single isomer, unassigned; atropisomer 1) [ALTERPORRIOL A/B]	> 10	> 10		> 10	> 10	7.9 (≈ 4.89 µg/mL)	> 10	> 10								
COc1cc(O)c2c(c1)C(=O)c1cc(C)c(O)c(-c3c(OC)cc4c(c3O)C(=O)C3=C(C4=O)[C@@H](O)[C@](C)(O)[C@H](O)[C@H]3O)c1C2=O (single isomer, unassigned; atropisomer 1) [ALTERPORRIOL C]	> 10	> 10	> 10	> 10	8.9 (≈ 5.51 µg/mL)	> 10	> 10	> 10	> 10							
COc1cc(O)c2c(c1-c1c(OC)cc(O)c3c1C(=O)C1=C(C3=O)[C@@H](O)[C@H](O)[C@](C)(O)[C@H]1O)C(=O)C1=C(C2=O)[C@H](O)[C@@H](O)[C@@](C)(O)[C@@H]1O (single isomer, unassigned; atropisomer 2)				5 (≈ 3.35 µg/mL)	> 10		> 10				2.5 (≈ 1.68 µg/mL)	>10				
COc1cc(O)c2c(c1)C(=O)c1cc(C)c(O)c(-c3c(OC)cc(O)c4c3C(=O)c3cc(C)c(O)cc3C4=O)c1C2=O (single isomer, unassigned; atropisomer 2)	> 10	> 10		> 10	> 10	> 10	> 10	> 10								
COc1cc(O)c2c(c1-c1c(OC)cc(O)c3c1C(=O)c1cc(C)c(O)cc1C3=O)C(=O)C1=C(C2=O)[C@H](O)[C@@H](O)[C@@](C)(O)[C@@H]1O (single isomer, unassigned; atropisomer 2) [ALTERPORRIOL A/B]			> 10						> 10	> 10	> 10	> 10	> 10	> 10	> 10	> 10
COc1cc(O)c2c(c1)C(=O)c1cc(C)c(O)c(-c3c(OC)cc4c(c3O)C(=O)c3cc(O)c(C)cc3C4=O)c1C2=O [ALTERPORRIOL Q]	> 10	> 10	> 10	> 10	> 10	> 10	> 10	> 10	> 10							
COc1cc(O)c2c(c1)C(=O)C1=C(C2=O)[C@H](O)[C@@H](O)[C@@](C)(O)[C@@H]1O [ALTERSOLANOL A]	4.1 (≈ 1.38 µg/mL)	> 10	> 10	4.1 (≈ 1.38 µg/mL)	> 10	> 10	8.2 (≈ 2.76 µg/mL)	2.07 (≈ 0.696 µg/mL)	> 10							
COc1cc(O)c2c(c1)C(=O)C1=C(C[C@@H](O)[C@@](C)(O)C1)C2=O [ALTERSOLANOL B]	7.8 (≈ 2.37 µg/mL)	7.8 (≈ 2.37 µg/mL)	> 10	7.8 (≈ 2.37 µg/mL)	> 10	> 10	> 10	7.8 (≈ 2.37 µg/mL)	> 10							
COc1cc(O)c2c(c1)C(=O)C1=C(C[C@@H](O)[C@@](C)(O)[C@@H]1O)C2=O [ALTERSOLANOL C]	8.8 (≈ 2.82 µg/mL)	> 10		> 10	> 10	> 10	> 10	> 10								
COc1cc(O)c2c(c1)[C@H](O)[C@@H]1[C@H](C[C@@H](O)[C@@](C)(O)[C@@H]1O)C2=O [ALTERSOLANOL L]	> 10	> 10	> 10	> 10	> 10	> 10	> 10	> 10	> 10							
COc1cc(O)c2c(c1)[C@H](O)[C@@H]1[C@@H](C2=O)[C@H](O)[C@@H](O)[C@@](C)(O)[C@@H]1O [AMPELANOL]	> 10	> 10		> 10	> 10	> 10	> 10	> 10								
O=C(O)c1cn(C2CC2)c2cc(N3CCNCC3)c(F)cc2c1=O [CIPROFLOXACIN]	0.6 (≈ 0.199 µg/mL)	0.3 (≈ 0.0994 µg/mL)		0.3 (≈ 0.0994 µg/mL)	0.6 (≈ 0.199 µg/mL)	0.6 (≈ 0.199 µg/mL)	0.3 (≈ 0.0994 µg/mL)	0.16 (≈ 0.053 µg/mL)								
COc1cc(O)c2c(c1)C(=O)c1cc(C)c(O)cc1C2=O [MACROSPORIN]	> 10	> 10	> 10	4.6 (≈ 1.31 µg/mL)	> 10	> 10	4.6 (≈ 1.31 µg/mL)	9.2 (≈ 2.62 µg/mL)	> 10							
COc1cc(O)c2c(c1)[C@H](O)[C@H]1C[C@](C)(O)[C@H](O)C[C@@H]1C2=O [TETRAHYDROALTERSOLANOL B]	> 10	> 10		7.3 (≈ 2.25 µg/mL)	> 10	> 10	> 10	> 10								
